ChEMBL document CHEMBL5724801, “EUbOPEN Chemogenomics Library - Multiplex” (2024)
“And” between values parts separate entries of the source, which are not always exact repeats. Identical values can stand only once.

Test system: HEK-293T
Experiment: Multiplex assay against HEK293T
Format: toxicity, cell-based
Conditions: human
In short: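 With compound added, live cells were imaged on a CQ1 microscope at 37°C and 5% CO2; staining with Hoechst33342, BioTracker Green Microtubule Cytoskeleton Dye, MitoTracker Red and Annexin V Alexa Fluor 680 had been done at seeding. The CellPathfinder machine-learning gating scheme split cells into Hoechst high-intensity objects or normal cells, normal cells into healthy, pyknosed or fragmented nuclei, and pyknosed cells into mitotic or apoptotic. The tubulin, mitochondrial-mass and membrane-permeability phenotypes are per cents of healthy-nucleus cells.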

[1] = 12 h, 1 µM, compound concentration 1 uM
[2] = 12 h, 10 µM, compound concentration 10 uM
[3] = 24 h, 1 µM, compound concentration 1 uM
[4] = 24 h, 10 µM, compound concentration 10 uM
[5] = 48 h, 1 µM, compound concentration 1 uM
[6] = 48 h, 10 µM, compound concentration 10 uM

## CC/C(=C(\c1ccc(O)cc1)c1ccc(OCCN(C)C)cc1)c1ccccc1 [AFIMOXIFENE]
[1]
  Population Apoptotic (%): 6.54% and 11.93%
  Population Fragmented Nuclei (%): 0.55% and 3.45%
  Population Healthy Nuclei (%): 57.18% and 21.38%
  Population Hoechst High Intensity Objects (%): 0.28% and 0%
  Population Membrane Permeable-Phenotype (%): 0.48% and 0%
  Population Mitochondria Different-Phenotype (%): 43.96% and 29.03%
  Population Mitotic Cells (%): 93.46% and 88.07%
  Population Normal (%): 99.72% and 100%
  Population Pyknosed Nuclei (%): 42.27% and 75.17%
  Total Cell Count: 363 and 145
[2]
  Population Apoptotic (%): 25.32% and 29.82%
  Population Fragmented Nuclei (%): 2.69% and 7.52%
  Population Hoechst High Intensity Objects (%): 0%
  Population Mitochondria Different-Phenotype (%): 25.19% and 44.44%
  Population Mitotic Cells (%): 74.68% and 70.18%
  Population Normal (%): 100%
  Population Pyknosed Nuclei (%): 53.2% and 85.71%
  Population Tubulin-Different-Phenotype (%): 8.4% and 22.22%
  Total Cell Count: 297 and 133
[3]
  Population Apoptotic (%): 8.84% and 19.33%
  Population Fragmented Nuclei (%): 1.87% and 0.54%
  Population Healthy Nuclei (%): 75.2% and 35.48%
  Population Hoechst High Intensity Objects (%): 0%
  Population Membrane Permeable-Phenotype (%): 1.45% and 3.03%
  Population Mitochondria Different-Phenotype (%): 15.56% and 16.67%
  Population Mitotic Cells (%): 91.16% and 80.67%
  Population Normal (%): 100%
  Population Pyknosed Nuclei (%): 22.93% and 63.98%
  Population Tubulin-Different-Phenotype (%): 15.56% and 13.64%
[4]
  Population Apoptotic (%): 49.01% and 63.64%
  Population Fragmented Nuclei (%): 2.59% and 6.2%
  Population Hoechst High Intensity Objects (%): 0%
  Population Membrane Permeable-Phenotype (%): 0.44% and 4.55%
  Population Mitochondria Different-Phenotype (%): 40.44% and 36.36%
  Population Mitotic Cells (%): 50.99% and 36.36%
  Population Normal (%): 100%
  Population Pyknosed Nuclei (%): 39.12% and 76.74%
  Population Tubulin-Different-Phenotype (%): 28.44% and 27.27%
  Total Cell Count: 386 and 129
[5]
  Population Apoptotic (%): 7.69% and 13.19%
  Population Fragmented Nuclei (%): 1.84% and 1.61%
  Population Healthy Nuclei (%): 85.71% and 61.85%
  Population Hoechst High Intensity Objects (%): 0% and 0.8%
  Population Membrane Permeable-Phenotype (%): 6.52% and 3.25%
  Population Mitochondria Different-Phenotype (%): 18.34% and 27.92%
  Population Mitotic Cells (%): 92.31% and 86.81%
  Population Normal (%): 100% and 99.2%
  Population Pyknosed Nuclei (%): 12.45% and 36.55%
[6]
  Population Apoptotic (%): 39.87% and 62.5%
  Population Fragmented Nuclei (%): 2.24% and 6.98%
  Population Healthy Nuclei (%): 66.53% and 24.81%
  Population Hoechst High Intensity Objects (%): 0.2% and 0%
  Population Membrane Permeable-Phenotype (%): 3.37% and 9.38%
  Population Mitochondria Different-Phenotype (%): 77.3% and 65.62%
  Population Mitotic Cells (%): 60.13% and 37.5%
  Population Normal (%): 99.8% and 100%
  Population Pyknosed Nuclei (%): 31.22% and 68.22%

## O=c1cccc2n1C[C@@H]1CNC[C@H]2C1 [CYTISINICLINE]
[1]
  Population Apoptotic (%): 13.38% and 21.1%
  Population Fragmented Nuclei (%): 1.29% and 6.54%
  Population Healthy Nuclei (%): 52.75% and 22.22%
  Population Hoechst High Intensity Objects (%): 0.64% and 0%
  Population Membrane Permeable-Phenotype (%): 0.61% and 0%
  Population Mitochondria Different-Phenotype (%): 39.26% and 17.65%
  Population Mitotic Cells (%): 86.62% and 78.9%
  Population Normal (%): 99.36% and 100%
  Population Pyknosed Nuclei (%): 45.95% and 71.24%
  Total Cell Count: 311 and 153
[2]
  Population Apoptotic (%): 15.45% and 10.14%
  Population Fragmented Nuclei (%): 3.17% and 4.62%
  Population Hoechst High Intensity Objects (%): 0%
  Population Membrane Permeable-Phenotype (%): 0.66% and 0%
  Population Mitochondria Different-Phenotype (%): 17.11% and 7.41%
  Population Mitotic Cells (%): 84.55% and 89.86%
  Population Normal (%): 100%
  Population Pyknosed Nuclei (%): 43.31% and 79.77%
  Total Cell Count: 284 and 173
[3]
  Population Apoptotic (%): 15.52% and 25.56%
  Population Fragmented Nuclei (%): 1.39% and 3.33%
  Population Healthy Nuclei (%): 75.5% and 36.67%
  Population Hoechst High Intensity Objects (%): 0.2% and 0%
  Population Membrane Permeable-Phenotype (%): 1.32% and 5.45%
  Population Mitochondria Different-Phenotype (%): 17.41% and 14.55%
  Population Mitotic Cells (%): 84.48% and 74.44%
  Population Normal (%): 99.8% and 100%
  Population Pyknosed Nuclei (%): 23.11% and 60%
  Population Tubulin-Different-Phenotype (%): 11.08% and 16.36%
[4]
  Population Apoptotic (%): 18.82% and 14.41%
  Population Fragmented Nuclei (%): 2.13% and 5.14%
  Population Healthy Nuclei (%): 81.43% and 42.99%
  Population Hoechst High Intensity Objects (%): 0%
  Population Membrane Permeable-Phenotype (%): 0.24% and 0%
  Population Mitochondria Different-Phenotype (%): 15.44% and 7.61%
  Population Mitotic Cells (%): 81.18% and 85.59%
  Population Normal (%): 100%
  Population Tubulin-Different-Phenotype (%): 7.6% and 1.09%
  Total Cell Count: 517 and 214
[5]
  Population Fragmented Nuclei (%): 2.45% and 3.98%
  Population Healthy Nuclei (%): 88.37% and 61.69%
  Population Hoechst High Intensity Objects (%): 0%
  Population Membrane Permeable-Phenotype (%): 2.27% and 1.61%
  Population Mitochondria Different-Phenotype (%): 16.42% and 20.97%
  Population Mitotic Cells (%): 94.29% and 66.67%
  Population Normal (%): 100%
[6]
  Population Apoptotic (%): 9.77% and 19.7%
  Population Fragmented Nuclei (%): 5.36% and 2.25%
  Population Healthy Nuclei (%): 85.61% and 79.15%
  Population Hoechst High Intensity Objects (%): 0.14% and 0%
  Population Membrane Permeable-Phenotype (%): 5.39% and 1.78%
  Population Mitochondria Different-Phenotype (%): 8.88% and 16.01%
  Population Mitotic Cells (%): 90.23% and 80.3%
  Population Normal (%): 99.86% and 100%
  Population Pyknosed Nuclei (%): 9.03% and 18.59%

## C[C@@H]1C[C@H]2[C@@H]3CCC4=CC(=O)C=C[C@]4(C)[C@@]3(F)[C@@H](O)C[C@]2(C)[C@@]1(O)C(=O)CO [DEXAMETHASONE]
[1]
  Population Apoptotic (%): 37% and 53%
  Population Fragmented Nuclei (%): 8% and 7%
  Population Healthy Nuclei (%): 78% and 80%
  Population Hoechst High Intensity Objects (%): 2% and 8%
  Population Membrane Permeable-Phenotype (%): 1% and 0%
  Population Mitochondria Different-Phenotype (%): 45% and 62%
  Population Mitotic Cells (%): 62% and 46%
  Population Normal (%): 97% and 91%
  Population Pyknosed Nuclei (%): 12%
  Population Tubulin-Different-Phenotype (%): 24% and 26%
  Total Cell Count: 420 and 372
[2]
  Population Apoptotic (%): 37% and 44%
  Population Fragmented Nuclei (%): 7% and 5%
  Population Healthy Nuclei (%): 79% and 81%
  Population Hoechst High Intensity Objects (%): 6% and 14%
  Population Membrane Permeable-Phenotype (%): 0%
  Population Mitochondria Different-Phenotype (%): 44% and 69%
  Population Mitotic Cells (%): 62% and 55%
  Population Normal (%): 93% and 85%
  Population Pyknosed Nuclei (%): 13%
  Population Tubulin-Different-Phenotype (%): 33% and 39%
  Total Cell Count: 374 and 436
[3]
  Population Apoptotic (%): 31% and 42%
  Population Fragmented Nuclei (%): 9% and 12%
  Population Healthy Nuclei (%): 78% and 79%
  Population Hoechst High Intensity Objects (%): 4% and 7%
  Population Membrane Permeable-Phenotype (%): 0%
  Population Mitochondria Different-Phenotype (%): 30% and 45%
  Population Mitotic Cells (%): 68% and 57%
  Population Normal (%): 95% and 92%
  Population Pyknosed Nuclei (%): 12% and 8%
  Population Tubulin-Different-Phenotype (%): 17%
  Total Cell Count: 569 and 499
[4]
  Population Apoptotic (%): 36% and 44%
  Population Fragmented Nuclei (%): 8% and 9%
  Population Healthy Nuclei (%): 74% and 79%
  Population Hoechst High Intensity Objects (%): 6% and 15%
  Population Membrane Permeable-Phenotype (%): 0%
  Population Mitochondria Different-Phenotype (%): 30% and 43%
  Population Mitotic Cells (%): 63% and 56%
  Population Normal (%): 93% and 84%
  Population Pyknosed Nuclei (%): 16% and 11%
  Population Tubulin-Different-Phenotype (%): 29% and 22%
  Total Cell Count: 453 and 513
[5]
  Population Apoptotic (%): 30% and 27%
  Population Fragmented Nuclei (%): 15%
  Population Healthy Nuclei (%): 77% and 78%
  Population Hoechst High Intensity Objects (%): 1% and 3%
  Population Membrane Permeable-Phenotype (%): 1% and 0%
  Population Mitochondria Different-Phenotype (%): 18% and 27%
  Population Mitotic Cells (%): 69% and 72%
  Population Normal (%): 98% and 96%
  Population Pyknosed Nuclei (%): 7% and 6%
  Population Tubulin-Different-Phenotype (%): 12% and 15%
  Total Cell Count: 915 and 685
[6]
  Population Apoptotic (%): 25% and 50%
  Population Fragmented Nuclei (%): 15% and 16%
  Population Healthy Nuclei (%): 76%
  Population Hoechst High Intensity Objects (%): 3% and 6%
  Population Membrane Permeable-Phenotype (%): 0%
  Population Mitochondria Different-Phenotype (%): 18% and 28%
  Population Mitotic Cells (%): 75% and 49%
  Population Normal (%): 96% and 93%
  Population Pyknosed Nuclei (%): 7%
  Population Tubulin-Different-Phenotype (%): 14% and 19%
  Total Cell Count: 760 and 756
